High-throughput results as filed in PubChem BioAssay.
PGC1a acetyl inh: lowers PGC1a acetylation signal in U2OS cells | hit rate 0.17% among 350,000 | AlphaScreen anti-acetyl-lysine; with virally co-expressed GCN5 acetyltransferase | AID 651687 | inhibition, % at 15.6 µM;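 active = every replicate shows inhibition of at least 40%; inconclusive = mean inhibition at least 40% but some replicate below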
MLL AF4-AF9 inh: inhibitors of human MLL-AF4/AF9 interaction; AlphaScreen, biotin-AF4 peptide binding to FLAG-AF9; inhibition, % at 10 µM; hit rate 0.47% among 350,000; AID 651704;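 active = every replicate reaching a set inhibition limit, whatever the replicate mean, cut at about 25% in these data; inconclusive = mean inhibition reaches that limit but some replicates miss it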
PAX8 reporter: inhibitors of PAX8 transcriptional activity in RMG-I cells. RMG-I TPO-luciferase reporter, SteadyGlo, 24 h. inhibition, % at 12.6 µM. hit rate 1.2% among 360,000;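 active = mean replicate inhibition at least 60% with every replicate also reaching 60%; inconclusive = only one of the two criteria is met; inactive = mean below 60% and not all replicates reaching 60%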;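 note: luciferase light reporting Pax8 driven TPO promoter activity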
INS-1E GSIS act: primary screen for activators of insulin secretion dependent on glucose, INS-1E cells, GLuc reporter luminescence; INS-1E GLuc reporter insulin secretion, 2-3 h; activation, % at 16.6 µM; hit rate 0.61% among 370,000; AID 743287;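 active = lowest replicate activation of at least 40%, so every replicate reaches that level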
Xi reactivation: activators of X-chromosome reactivation in mouse fibroblasts | hit rate 0.055% among 360,000 | AID 743238 | activation, % at 7.58 µM | XiGFP mouse fibroblasts, % GFP-positive cells imaging, 3 d; cells co-treated with 5-aza-dC sensitizer; scaled so ellipticine positive control = 100%;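 active = mean normalized replicate activation at least 10% and every replicate at or above 10%; inconclusive = only one of the two criteria met; inactive = mean below 10% and not all replicates reach 10%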
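System: 68-5-11 XiGFP fibroblast line | Buffer or medium: DMEM containing 5-aza-dC | Compound: Single point | Times: Compounds 3 days, fix/stain 15 min at room temperature | Benchmarks: Positive control ellipticine, 6 µM final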
EWS-Fli inh: blocks EWS/Fli oncoprotein-driven transcription; A673 NR0B1-luciferase reporter, viability-normalised; hit rate 0.67% among 350,000; inhibition, % at 12.6 µM;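 active = mean inhibition of at least 50% after viability correction, with every replicate also passing that limit; inconclusive = mean reaches 50% but only one of two replicates passes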;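 note: firefly luciferase signal divided by Alamar Blue viability fluorescence both relative to DMSO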
Numbers stand for hits; - = inactive; ? = inconclusive; . = no result shown; ! = not active in a repeat. An excerpt weighted towards active compounds, which were near 2.1% of everything screened.

SMILES	PGC1a acetyl inh	MLL AF4-AF9 inh	PAX8 reporter	INS-1E GSIS act	Xi reactivation	EWS-Fli inh
N#CC(C(=O)c1ccco1)c1ccccn1 (centres undefined)	-	.	.	42.5	.	.
CCCNC(=O)C[C@H]1CC[C@@H]2[C@H](COc3ccc(NS(=O)(=O)c4ccccc4C)cc3C(=O)N2C)O1	-	-	-	-	-	-
CC(C)(C)c1ccc(C#C[C@@H]2C=C[C@H]3OC(=O)CC/C=C/CCC(=O)OC[C@H]3O2)cc1	.	-	-	95	-	-
CNc1nc(Cl)nc2c1ncn2-c1ccccc1	-	-	-	87	-	-
O=C1Nc2cnc(Cl)nc2Nc2ccccc21	.	-	-	87	-	-
CC1=C(C(=O)OCc2ccc3c(c2)OCO3)C(c2ccccc2)NC(=O)N1 (centres undefined)	56	.	.	-	.	.
C=CCN=C1NN=C(c2cc(C)n(CCOC)c2C)CS1	.	-	-	-	-	85
C[C@H]1CN([C@@H](C)CO)C(=O)c2cc(NC(=O)CCC(F)(F)F)ccc2O[C@H]1CN(C)C(=O)Nc1cccc2ccccc12	-	-	-	-	-	-
C[C@]12CCC3C(CC[C@H]4CC(O)CC[C@]34C)C1CC/C2=N/NC(=O)c1ccncc1 (some centres undefined)	.	-	-	-	-	53
O=C(NNC(=O)C12CC3CC(CC(C3)C1)C2)c1ccccc1F	-	-	80.7	-	-	-
CCN1CCN(Cc2ccc(NC(=O)c3ccc(C)c(NC(=O)c4nccnc4N)c3)cc2C(F)(F)F)CC1	.	-	-	-	-	-
COc1ccc(CN(C)C[C@H]2Oc3ccc(N(C)C)cc3CC(=O)N([C@@H](C)CO)C[C@@H]2C)cc1	-	-	-	-	-	-
CN[C@H]1CCc2cc(OC)c(OC)c(OC)c2-c2ccc(N(C)CC(OC)OC)c(=O)cc21	-	-	?	-	-	-
COc1ccc(S(=O)(=O)Nc2ccc3c(c2)C(=O)N([C@H](C)CO)C[C@H](C)[C@H](CN(C)S(=O)(=O)c2ccc(C)cc2)OCCCC[C@H](C)O3)cc1	-	-	72	-	-	-
Cc1cc(O)c(-c2cc(C(=O)Nc3ccc(S(=O)(=O)N4CCOCC4)cc3)[nH]n2)cc1C	-	.	72.7	.	.	.
Cc1noc(C)c1NC(=O)N(C)C[C@H]1OCCCC[C@@H](C)Oc2ccc(NS(=O)(=O)c3cccs3)cc2C(=O)N([C@@H](C)CO)C[C@H]1C	-	-	-	-	-	-
C[C@@H]1CN([C@H](C)CO)C(=O)Cc2cc(N(C)C)ccc2O[C@@H]1CN(C)Cc1ccc(-c2ccccc2)cc1	-	44.0	-	-	-	-
O=C(NC1CCCN(Cc2ccc(Cl)cc2)C1)c1ccccc1C(F)(F)F (centres undefined)	47.2	-	-	-	-	-
COc1ccc(Cl)cc1NC(=O)CN(C)CC(=O)Nc1ccccc1N1CCOCC1	.	-	-	-	-	62
COCC(=O)Nc1ccc2c(c1)C(=O)N(C)[C@@H]1CC[C@H](CC(=O)NCc3cccc(F)c3)O[C@H]1CO2	-	.	-	-	-	-
Cc1cccc(S(=O)(=O)N[C@H]2CC[C@H](CCNC(=O)c3cnccn3)O[C@H]2CO)c1	-	-	-	-	-	-
C[C@@H]1CN([C@@H](C)CO)C(=O)c2cc(NS(=O)(=O)c3ccc(Cl)cc3)ccc2O[C@@H](C)CCCCO[C@@H]1CN(C)Cc1ccc(C(F)(F)F)cc1	-	-	-	-	-	-
CCOc1ccc(C(=O)Nc2nnc(SCC(=O)NCC3CCCO3)s2)cc1 (centres undefined)	.	-	-	-	-	65
COc1ccc(-c2ccc3c(c2)[C@@H]2[C@@H](CCN2S(=O)(=O)c2ccc(OC)cc2)[C@@H](CO)N3C)cc1	-	-	85.3	-	-	-
C[C@H](CO)N1C[C@H](C)[C@@H](CN(C)C(=O)Nc2ccc3c(c2)OCO3)Oc2c(NC(=O)CCCCCC(=O)Nc3ccccc3N)cccc2C1=O	-	-	.	-	-	-
COc1ccc(N2CCN(C(=O)c3ccc(CS(=O)c4cccc(C)c4)o3)CC2)cc1 (centres undefined)	-	-	-	-	-	.
